Shown are actives, neighbours in structure and some others; about 1.6% of the full set was active somewhere.
MT1-MMP act inh: blockers of MT1-MMP proenzyme processing, primary screen, HT1080 RFP-PRO-GFP cells, GFP/RFP fluorescence; Matrix metalloproteinase-14 (Homo sapiens), P50281; GFP/RFP ratio fluorescence, overnight; percent of plate control window, DMSO zero; GFP/RFP ratio change, % at 20 µM; hit rate 0.061% among 360,000;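 active = GFP/RFP ratio change of at least 30% with cell ATP level not reduced by more than half and red fluorescence within 50% of control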
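Assay system: HT1080 RFP-PRO-GFP cells. Benchmarks: DMSO vehicle wells and RFP-L50D-GFP reporter cell wells. Times: overnight cell settling, then overnight compound exposure, 37 °C, 5% CO2. Compound: 20 µM single dose, 1% DMSO. Read-out basis: GFP/RFP fluorescence ratio.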
ADAM10 inh: human ADAM10 inhibitors, primary screen, biochemical, QFRET, HTS | Disintegrin and metalloproteinase domain-containing protein 10 (Homo sapiens), O14672 | recombinant ADAM10, EDANS/DABCYL FRET peptide cleavage, 3 h | inhibition, % at 7 µM | hit rate 0.62% among 370,000 | AID 720582, 2013;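 active = inhibition above a per-campaign cutoff equal to the mean of compounds falling between control-based bounds plus 3 SD, cut at about 20% in these data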;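 note: 0% = DMSO wells while the 100% control is not disclosed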
ADAM17 inh: ADAM17 inhibitors, primary screen, biochemical, QFRET; Disintegrin and metalloproteinase domain-containing protein 17 (Homo sapiens), P78536; recombinant ADAM17, EDANS/DABCYL FRET peptide cleavage; inhibition, % at 6.95 µM; hit rate 0.83% among 370,000; AID 720648, 2013;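 active = inhibition above the mean of compounds lying between control limits plus 3 SD, set per campaign, cut at about 8.5% in these data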;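 note: 0% = DMSO-only wells as the low control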
Target sequence (P78536 215-824 limits assumed): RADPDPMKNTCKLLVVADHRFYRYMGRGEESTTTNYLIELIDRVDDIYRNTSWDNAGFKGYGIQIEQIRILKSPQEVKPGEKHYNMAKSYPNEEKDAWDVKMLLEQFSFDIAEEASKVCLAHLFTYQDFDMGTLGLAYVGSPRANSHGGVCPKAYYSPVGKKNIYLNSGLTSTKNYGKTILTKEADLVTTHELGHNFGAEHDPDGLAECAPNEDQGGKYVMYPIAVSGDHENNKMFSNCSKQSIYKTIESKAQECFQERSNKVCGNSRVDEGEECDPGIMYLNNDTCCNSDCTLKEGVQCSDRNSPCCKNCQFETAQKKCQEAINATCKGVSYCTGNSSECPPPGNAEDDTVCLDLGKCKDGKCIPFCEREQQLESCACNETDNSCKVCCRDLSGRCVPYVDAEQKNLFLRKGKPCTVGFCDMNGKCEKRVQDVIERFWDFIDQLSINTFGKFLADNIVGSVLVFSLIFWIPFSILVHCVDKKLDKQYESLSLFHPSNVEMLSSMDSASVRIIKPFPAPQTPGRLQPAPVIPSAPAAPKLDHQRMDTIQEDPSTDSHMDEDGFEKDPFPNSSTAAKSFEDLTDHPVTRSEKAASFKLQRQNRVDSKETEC
Tn6 DDE FP: inhibitors of Tn6 peptide binding to fibrin DD(E), primary screen, biochemical, fluorescence polarization, human fibrin, Tn6 probe; Fibrinogen beta chain (Homo sapiens), P02675; Fibrin DD(E) TRITC-Tn6 fluorescence polarization displacement; inhibition, % at 8.3 µM; hit rate 0.21% among 370,000; AID 720509, 2013;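 active = inhibition above a per-campaign cutoff: mean of compounds within control limits plus 3 SD, cut at about 15% in these data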;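 note: 0% = median of all compound wells on the plate and 100% = blocking peptide control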
Tn7 DDE FP: inhibitors of Tn7 peptide binding to fibrin DD(E), primary screen, biochemical, fluorescence polarization, human fibrin, Tn7 probe. FP displacement of FITC-Tn7 peptide from fibrin DD(E); 0% = median of compound wells per plate. inhibition, % at 8.3 µM. hit rate 0.13% among 370,000. AID 720508, 2013;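 active = inhibition above the mean of compounds falling within the control limits plus 3 SD of them, cut at about 14% in these data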;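 note: 0% = plate median of compound wells and 100% = 10 µM Aha-Tn7 peptide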
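Test system – human fibrin DD(E) · Times – 10 min preincubation, 3 h with tracer, room temperature · Detection – fluorescence polarization of the labelled Tn7 tracer · Measure – percent inhibition normalized to high-control wells · Benchmarks – high control wells with 10 µM unlabelled Aha-Tn7 peptide (full inhibition) · Repeats – singlicate testing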
ADAM10 confirm: human ADAM10 inhibitors, confirmation, biochemical, QFRET, triplicate. ADAM10 QFRET peptide cleavage, EDANS fluorescence. hit rate 1% among 2,100. shares compounds with ADAM10 inh. inhibition, % at 6.95 µM;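 active = inhibition above about 20% chosen separately for each screening run, limit read from the data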;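 note: 0% = DMSO wells and 100% = marimastat wells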
ADAM17 counter: ADAM17 inhibitors, counter-screen for ADAM10 exosite inhibitor project, biochemical, QFRET, high throughput. AID 743214, 2013. ADAM17 QFRET peptide cleavage, EDANS fluorescence. hit rate 0.5% among 2,100. inhibition, % at 6.95 µM. shares compounds with ADAM10 inh;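 active = mean triplicate inhibition above the solvent-only control wells' mean plus 3 SD, cut at about 12% in these data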;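 note: 0% = DMSO wells and 100% = marimastat wells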
Active calls of the source: *; . = no result given.

SMILES	MT1-MMP act inh	ADAM10 inh	ADAM17 inh	Tn6 DDE FP	Tn7 DDE FP	ADAM10 confirm	ADAM17 counter
CC(C)C[C@H](NC(=O)c1nc[nH]c1C(=O)NCc1ccccc1)C(=O)OC(C)(C)C	-5	22*	8	8	-2	5	1
C[C@H](O)[C@@H]1CN2CCc3ccc(-c4ccc5c(c4)OCO5)cc3[C@@H]2C[C@@H]1N(C)Cc1cc(Cl)cc(Cl)c1	.	-17	-1	3	2	.	.
O=C(Oc1cccc(NC(=O)c2ccco2)c1)c1cccc(S(=O)(=O)N2CCCCC2)c1	8	21*	5	-4	9	7	1
CN(C)c1ccc(NS(=O)(=O)c2ccc(-c3csnn3)cc2)cc1	5	25*	1	-11	2	-2	0
O=C(Cn1nc(C(F)F)cc1C(F)F)NNC(=S)Nc1ccc([N+](=O)[O-])cc1	-1	21*	5	-15	-3	3	2
COc1ccc(Cl)cc1NC(=O)CN(C)C(=O)c1sc2ccccc2c1Cl	-1	24*	7	-10	2	9	3
O=C(NCc1ccccc1)OC1CCC12CCC(c1ccccc1)CC2 (configuration not stated)	.	7	0	1	-8	.	.
COc1cc(CNc2nc3c(C)cc(C)cc3s2)ccc1O	-2	22*	4	6	-2	0	0
COc1cccc(COC(=O)C2CCN(S(=O)(=O)c3ccc(C)cc3C)CC2)c1OC	4	24*	4	-8	-1	4	2
CC(=O)N(/N=C1\Sc2ccccc2C1=O)c1ccccc1C	-23	77*	2	2	2	1	1
O=C(CCn1c(=O)oc2ccccc21)N1CCN(C(c2ccccc2)c2ccccc2)CC1	-8	27*	4	-6	1	3	2
COc1ccc(N(C)S(=O)(=O)c2cccc(C(=O)Nc3cc(OC)ccc3OC)c2)cc1	-1	21*	7	-8	-8	7	2
C#CCOCCOCCOCCNc1nc(N2CCN(C(=O)CCCCCCCCCCNC(=O)[C@@H](CCSC)n3cc(CCO)nn3)CC2)nc(N2CCN(C(=O)CCCCCCCCCCNC(=O)[C@@H]([C@H](C)O)n3cc(C)nn3)CC2)n1	24	20*	5	-2	6	2	0
C[C@H]1[C@@H](O)CC[C@@]23CCCN2C(=O)CCC[C@@H]13	.	-6	-3	-5	4	.	.
Cc1ccc(-n2c(CNc3ccc(F)cc3)nnc2SCC(=O)NCc2ccco2)cc1	6	-7	-3	0	4	.	.
Fc1ccc2c(c1)c1n[nH]c(=S)nc1n2CCc1ccccc1	0	0	-5	-1	2	.	.
OC1(C#Cc2c(-c3ccsc3)sc3ccccc23)CCCCC1	.	-25	-7	-4	0	.	.
CCc1nc2ccc(C(=O)NCCOc3ccc(OC)cc3)cn2c1N(CCN(C)C)CC1CC1	-6	-6	1	-10	-9	.	.
O=S(=O)(c1ccccc1)N1CCN=C1SCc1ccc(Cl)c(Cl)c1	-1	13	5	4	4	.	.

Screening data as filed in PubChem BioAssay.
